Legend:
Calf thymus DNA = test: Binding affinity to calf thymus DNA assessed as increase in melting temperature at 1 uM by spectrophotometer analysis; assay type: nucleic-acid assay; conditions: Bos taurus
[1] = Cytotoxicity against human K/VP.5 cells after 72 hrs by MTS assay; assay type: functional, cell-based; conditions: K/VP.5, 72 h
Procedure, shortened: (§1)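 Suspension cultures in αMEM with 10% fetal calf serum: parental K562 and the etoposide-resistant sub-line K/VP.5, which has reduced topoisomerase IIα. IC50 from triplicate data fitted to a four-parameter logistic equation. Resistance factor is IC50 in K/VP.5 divided by IC50 in K562.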

K562 [2] = test: Resistant factor, ratio of IC50 human K/VP.5 cells to IC50 for human K562 cells; assay type: functional
Procedure, shortened: as §1, with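 “IIα. Drugs freshly dissolved in DMSO (final ≤1.9% v/v) and given for 72 h, then MTS reduction read by absorbance.” for “IIα.”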

[3] = target: T1, DNA topoisomerase 1 (Homo sapiens) (UniProt P11387); test: Inhibition of topoisomerase 1-mediated relaxation of supercoiled pBR322 DNA at 20 uM after 20 mins using ethidium bromide staining by electrophoresis relative to control
T1 sequence (whole entry): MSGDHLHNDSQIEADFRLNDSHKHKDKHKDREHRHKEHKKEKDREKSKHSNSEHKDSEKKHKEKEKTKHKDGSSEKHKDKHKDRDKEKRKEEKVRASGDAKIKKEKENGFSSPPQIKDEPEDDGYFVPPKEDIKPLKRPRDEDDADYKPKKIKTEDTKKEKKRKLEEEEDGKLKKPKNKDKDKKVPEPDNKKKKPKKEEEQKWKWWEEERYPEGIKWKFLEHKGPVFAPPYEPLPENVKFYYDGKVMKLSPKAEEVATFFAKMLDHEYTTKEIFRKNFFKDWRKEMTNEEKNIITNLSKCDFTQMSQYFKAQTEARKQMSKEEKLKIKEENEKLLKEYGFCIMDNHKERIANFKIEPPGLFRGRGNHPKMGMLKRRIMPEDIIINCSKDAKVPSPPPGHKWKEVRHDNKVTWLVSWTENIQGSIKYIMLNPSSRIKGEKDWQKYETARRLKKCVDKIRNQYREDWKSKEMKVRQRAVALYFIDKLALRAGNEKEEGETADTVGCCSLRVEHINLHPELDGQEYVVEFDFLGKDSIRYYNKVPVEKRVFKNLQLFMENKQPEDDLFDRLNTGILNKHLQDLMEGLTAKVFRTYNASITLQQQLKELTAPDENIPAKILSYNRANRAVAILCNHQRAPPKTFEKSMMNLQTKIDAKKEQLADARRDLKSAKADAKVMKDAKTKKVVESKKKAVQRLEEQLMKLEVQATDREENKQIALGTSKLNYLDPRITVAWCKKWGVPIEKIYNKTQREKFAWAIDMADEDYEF
Procedure, shortened: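 Nuclear extract (50 ng) used as the topoisomerase I source with 60 ng supercoiled pBR322 and 20 µM drug, 20 min at 37 °C. Reaction stopped with 0.05% SDS, then electrophoresis run without ethidium bromide and gel stained afterwards. Supercoiled band quantified by densitometry relative to DNA alone without enzyme (100%). Camptothecin at 50 µM was the positive control.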

[4] = target: DNA topoisomerase 2-alpha (Homo sapiens) (UniProt P11388); test: Inhibition of human recombinant topoisomerase 2 alpha-mediated Crithidia fasciculate kDNA decatenation at 20 uM relative to control
DNA topoisomerase 2-alpha (Homo sapiens), sequence (P11388 whole entry): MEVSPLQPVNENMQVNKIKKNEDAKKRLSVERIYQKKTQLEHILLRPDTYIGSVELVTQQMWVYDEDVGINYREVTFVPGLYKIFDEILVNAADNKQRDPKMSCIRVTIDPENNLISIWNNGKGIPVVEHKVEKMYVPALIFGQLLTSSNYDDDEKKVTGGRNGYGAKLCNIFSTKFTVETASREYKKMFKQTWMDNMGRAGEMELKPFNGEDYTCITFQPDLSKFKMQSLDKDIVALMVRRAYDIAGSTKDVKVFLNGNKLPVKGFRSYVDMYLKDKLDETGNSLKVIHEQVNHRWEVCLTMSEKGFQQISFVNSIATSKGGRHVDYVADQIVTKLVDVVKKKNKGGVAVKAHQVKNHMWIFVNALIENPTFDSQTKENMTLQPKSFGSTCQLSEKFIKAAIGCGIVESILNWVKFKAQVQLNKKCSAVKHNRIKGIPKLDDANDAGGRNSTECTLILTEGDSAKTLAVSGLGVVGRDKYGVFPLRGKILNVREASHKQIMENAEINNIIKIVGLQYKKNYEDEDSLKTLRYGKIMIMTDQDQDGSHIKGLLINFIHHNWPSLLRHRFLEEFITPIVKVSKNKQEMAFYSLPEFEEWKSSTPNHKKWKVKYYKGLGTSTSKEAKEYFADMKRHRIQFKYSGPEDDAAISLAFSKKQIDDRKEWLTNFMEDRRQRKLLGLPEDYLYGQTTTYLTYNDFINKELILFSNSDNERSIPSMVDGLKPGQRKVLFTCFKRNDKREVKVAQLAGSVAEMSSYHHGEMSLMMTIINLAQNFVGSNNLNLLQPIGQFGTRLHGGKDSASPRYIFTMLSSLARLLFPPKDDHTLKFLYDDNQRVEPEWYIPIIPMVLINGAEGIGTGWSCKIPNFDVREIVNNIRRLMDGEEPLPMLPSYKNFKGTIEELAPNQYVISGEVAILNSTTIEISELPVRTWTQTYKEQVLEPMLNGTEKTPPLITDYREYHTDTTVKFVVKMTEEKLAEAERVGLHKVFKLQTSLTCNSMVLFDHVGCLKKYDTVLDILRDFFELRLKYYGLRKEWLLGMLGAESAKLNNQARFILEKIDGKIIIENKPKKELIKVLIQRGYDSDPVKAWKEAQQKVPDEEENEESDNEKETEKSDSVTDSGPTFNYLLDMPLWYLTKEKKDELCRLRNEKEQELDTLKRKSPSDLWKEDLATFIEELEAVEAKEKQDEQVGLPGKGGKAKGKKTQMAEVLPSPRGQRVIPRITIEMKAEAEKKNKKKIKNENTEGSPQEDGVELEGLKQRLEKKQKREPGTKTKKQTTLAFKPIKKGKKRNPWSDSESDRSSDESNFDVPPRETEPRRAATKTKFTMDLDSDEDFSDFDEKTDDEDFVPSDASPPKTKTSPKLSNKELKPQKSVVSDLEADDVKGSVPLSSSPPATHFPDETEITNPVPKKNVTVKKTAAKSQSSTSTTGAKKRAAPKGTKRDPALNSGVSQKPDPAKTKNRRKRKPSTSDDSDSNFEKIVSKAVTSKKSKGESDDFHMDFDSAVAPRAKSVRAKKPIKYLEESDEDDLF
Procedure, shortened: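 Topoisomerase IIα decatenation of kDNA with 20 µM compound, analysed by gel electrophoresis. Fully decatenated open circular DNA band quantified by densitometry. Inhibition calculated as 100 minus percentage relative integrated band intensity. Etoposide included as a control.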

K562 [5] = test: Cytotoxicity against human K562 cells after 72 hrs by MTS assay; assay type: functional, cell-based; conditions: K562, 72 h
Procedure, shortened: as §1, with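 “IIα. Drugs freshly dissolved in DMSO (final ≤1.9% v/v) and given for 72 h, then MTS reduction read by absorbance.” for “IIα.”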

[6] = target: DNA topoisomerase 2-alpha (Homo sapiens) (UniProt P11388); test: Inhibition of human recombinant topoisomerase 2 alpha assessed as stabilization of enzyme-PBR322 DNA complex at 100 uM relative to control
Procedure, shortened: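 Closed circular pBR322 DNA with topoisomerase IIα and 100 µM compound at 37 °C; components mixed on ice before drug addition. Complexes trapped with SDS and products separated by gel electrophoresis containing ethidium bromide. Linear DNA bands quantified by densitometry relative to the band from 100 µM etoposide, set to 100%.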

[7] = Chemical stability in DMSO-d6 assessed as decomposition after 24 hrs; assay type: physicochemical
DC3F = test: Cytotoxicity against hamster DC-3F cells; assay type: functional, cell-based; conditions: Cricetulus griseus

Row | ΔTm (Calf thymus DNA) [°C] | inhibition [3] [%] | inhibition [4] [%] | % cleavage [6] [%] | Stability [7] | Structure (SMILES) | IC50 [1] [µM] | Ratio IC50 (K562 [2]) | IC50 (K562 [5]) [µM] | IC50 (DC3F) [µM]
1 | 4.3 | 23 | 91 | – | – | CN(C)CC(=O)Nc1cc(C(=O)Nc2cc(C(=O)NCCn3nc4c5c(cccc53)C(=O)c3ccccc3-4)n(C)c2)n(C)c1 | 0.14 | 1.1 | 0.13 | –
2 | 1.7 | 31 | 97 | – | – | CN(C)CC(=O)Nc1cc(C(=O)Nc2cc(C(=O)NCCn3nc4c5c(cccc53)C(=O)c3c(Cl)cccc3-4)n(C)c2)n(C)c1 | 0.21 | 1.1 | 0.19 | –
3 | 1.6 | 16 | 94 | 18 | – | CN(C)CC(=O)Nc1cc(C(=O)NCCn2nc3c4c(cccc42)C(=O)c2ccccc2-3)n(C)c1 | 3.9 | 1.4 | 2.7 | –
4 | 0.6 | 52 | 94 | 16 | – | Cn1cc(NC(=O)c2cc(N)cn2C)cc1C(=O)NCCn1nc2c3c(cccc31)C(=O)c1c(Cl)cccc1-2 | 36.6 | 2.9 | 12.5 | –
5 | 2.7 | 62 | 100 | 18 | – | NCCn1nc2c3c(cccc31)C(=O)c1c(Cl)cccc1-2 | 3.5 | 1 | 3.3 | –
6 | 1 | 47 | 97 | 24 | – | Cn1cc(NC(=O)c2cc(NC(=O)OC(C)(C)C)cn2C)cc1C(=O)NCCn1nc2c3c(cccc31)C(=O)c1c(Cl)cccc1-2 | 1.4 | 0.7 | 2 | –
7 | 0.9 | 66 | 60 | 24 | – | O=C1c2ccccc2-c2nn(CCO)c3cccc1c23 | 10.2 | 0.9 | 11.9 | –
8 | 8.4 | – | 30 | 0 | – | COc1cccc2c1C(=O)c1c(O)c3c(c(O)c1C2=O)C[C@@](O)(C(=O)CO)C[C@@H]3O[C@H]1C[C@H](N)[C@H](O)[C@H](C)O1 [DOXORUBICIN] | – | – | 0.033 | –
9 | 0.4 | 31 | 91 | 4 | – | Cn1cc(NC(=O)c2cc(NC(=O)OC(C)(C)C)cn2C)cc1C(=O)NCCn1nc2c3c(cccc31)C(=O)c1ccccc1-2 | 0.82 | 0.8 | 1 | –
10 | 0.7 | 47 | 94 | 11 | Stable | Cn1cc(NC(=O)OC(C)(C)C)cc1C(=O)NCCn1nc2c3c(cccc31)C(=O)c1c(Cl)cccc1-2 | 11 | 1 | 10.7 | –
11 | 2.2 | 100 | 75 | 29 | – | NCCn1nc2c3c(cccc31)C(=O)c1ccccc1-2 | 3.1 | 1.7 | 1.8 | –
12 | 0.8 | 14 | 91 | 29 | – | Cn1cc(N)cc1C(=O)NCCn1nc2c3c(cccc31)C(=O)c1c(Cl)cccc1-2 | 11.4 | 1.2 | 9.9 | –
13 | 1.3 | 11 | 91 | 18 | Stable | Cn1cc(NC(=O)OC(C)(C)C)cc1C(=O)NCCn1nc2c3c(cccc31)C(=O)c1ccccc1-2 | 22 | 1.5 | 14.4 | –
14 | 0.6 | 21 | 97 | 22 | – | CN(C)CC(=O)Nc1cc(C(=O)NCCn2nc3c4c(cccc42)C(=O)c2c(Cl)cccc2-3)n(C)c1 | 5.3 | 1.5 | 3.5 | –
15 | 1.8 | 10 | 94 | 26 | – | Cn1cc(N)cc1C(=O)NCCn1nc2c3c(cccc31)C(=O)c1ccccc1-2 | 21.9 | 1.7 | 12.7 | –
16 | 2.7 | 49 | 91 | 6 | – | Cn1cc(NC(=O)c2cc(N)cn2C)cc1C(=O)NCCn1nc2c3c(cccc31)C(=O)c1ccccc1-2 | 6.4 | 1.5 | 4.1 | –
17 | 0.3 | 70 | 56 | 14 | – | O=C1c2c(Cl)cccc2-c2nn(CCO)c3cccc1c23 | 12 | 0.8 | 14.3 | –
18 | 5.3 | – | – | – | – | CN(C)CCNc1cccc2c1C(=O)c1cccc3c1c-2nn3CCNC(=O)c1cc(NC(=O)c2cc(NC(=O)CN(C)C)cn2C)cn1C | 0.63 | 3 | 0.21 | –

Row | Structure (SMILES) | ΔTm (Calf thymus DNA) [°C] | inhibition [3] [%] | inhibition [4] [%] | % cleavage [6] [%] | Stability [7] | IC50 [1] [µM] | Ratio IC50 (K562 [2]) | IC50 (K562 [5]) [µM] | IC50 (DC3F) [µM]
19 | Cn1cc(NC(=O)c2cc(NC(=O)CNC(=N)N)cn2C)cc1C(=O)NCCC(=N)N [NETROPSIN] | 5.7 | – | 39 | 0 | – | > 50 | – | > 50 | 3200

From ChEMBL document CHEMBL1165940, “Design, synthesis and biological evaluation of a novel series of anthrapyrazoles linked with netropsin-like oligopyrrole carboxamides as anticancer agents” (Bioorg Med Chem, 2010)
